How the values were obtained:
[1] = system: TNFα, IL1β, IRF3 expression in SH-SY5Y cells; test: qRT-PCR of pro-inflammatory factors in p-tau-treated cells; format: cell-based, human; details: p-tau 0.5 μM plus ligand 5 μM, 24 h
[2] = system: ATF4, CHOP, GADD34, TRB3 expression in SH-SY5Y cells; test: qRT-PCR of ER stress-associated pro-apoptotic factors in p-tau-treated cells; format: cell-based, human; details: p-tau 0.5 μM plus ligand 5 μM, 24 h
[3] = system: p-tau-treated SH-SY5Y cells; test: Cytoprotective activity against p-tau, cell viability; format: cell-based, human; details: 0.5 μM p-tau overnight, compound 8 μM
Outline: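 SH-SY5Y cells (passage 8–19; EMEM/F12, 10% FBS, 1% Pen-Strep) seeded 40,000/well in 24-well plates and grown overnight. Pretreated with test compound for 12 h, then exposed overnight to recombinant p-tau (E. coli BL21-expressed, heat-treated, TEV-cleaved). CCK-8 added for 2 h at 37 °C; OD read at 450 nm. Normalized to no-treatment mean; relative viability expressed against p-tau-only treatment.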

[4] = system: spliced Xbp1 mRNA, BiP, ERdj4 expression in SH-SY5Y cells; test: qRT-PCR of ER stress markers and UPR mediators in p-tau-treated cells; format: cell-based, human; details: p-tau 0.5 μM plus ligand 5 μM, 24 h
p-tau = p-tau (Homo sapiens, UniProt P10636); test: Transmission electron microscopy of p-tau; details: p-tau 10 μM, 24 h incubation, 37 °C, Tris pH 7.4
Sequence of p-tau (P10636 1-412 isoform P10636-7): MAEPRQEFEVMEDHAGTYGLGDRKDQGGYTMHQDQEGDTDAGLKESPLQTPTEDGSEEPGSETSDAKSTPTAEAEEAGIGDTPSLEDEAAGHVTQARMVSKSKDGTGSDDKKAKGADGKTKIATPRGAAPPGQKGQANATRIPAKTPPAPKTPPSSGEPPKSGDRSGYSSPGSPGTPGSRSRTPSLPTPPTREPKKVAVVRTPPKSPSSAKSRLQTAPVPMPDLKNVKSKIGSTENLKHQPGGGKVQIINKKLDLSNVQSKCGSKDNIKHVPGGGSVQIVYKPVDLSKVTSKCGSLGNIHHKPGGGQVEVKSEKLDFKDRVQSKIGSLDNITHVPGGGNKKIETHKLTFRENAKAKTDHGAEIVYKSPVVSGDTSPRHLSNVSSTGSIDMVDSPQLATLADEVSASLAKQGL

[5] = system: p-tau-treated SH-SY5Y cells; test: Cell morphology by contrast microscopy; format: cell-based, human; details: p-tau 0.5 μM plus ligand 1 5 μM, 24 h
SH-SY5Y cells = test: Cytotoxicity of the ligands alone, cell viability; format: cell-based; details: 8 μM
[6] = system: Xbp1s, P58ipk, ATF4 expression in SH-SY5Y cells; test: qRT-PCR of ER stress response induced by tunicamycin or thapsigargin; format: cell-based, human; details: 24 h
heparanase = details: previous report; cited from earlier work

SMILES | p-tau-induced inflammatory response (IL1β, TNFα, IRF3 expression) [1] | expression of ATF4, CHOP, GADD34 and TRB3 [2] | relative viability [3] | expression of spliced Xbp1 mRNA, BiP and ERdj4 (p-tau-induced ER stress response/UPR) [4] | morphology of p-tau (TEM) (p-tau) | cell density and morphology [5] | cytotoxicity of the compound alone (SH-SY5Y cells) | Tg-induced ER stress response (Xbp1s, P58ipk, ATF4) ([6]; Tg 0.5 μM plus ligand 1 5 μM) | Tm-induced ER stress response (Xbp1s, P58ipk, ATF4) ([6]; Tm 5 μg/mL plus ligand 1 5 μM) | heparanase inhibition (heparanase)
COC(=O)[C@]12CCC(C)(C)C[C@H]1C1=CCC3[C@@]4(C)CC[C@H](O[C@@H]5O[C@H](COS(=O)(=O)O)[C@@H](O[C@@H]6O[C@H](C(=O)O)[C@@H](O[C@H]7O[C@H](COS(=O)(=O)O)[C@@H](O)[C@H](O)[C@H]7NS(=O)(=O)O)[C@H](O)[C@H]6O)[C@H](O)[C@H]5NS(=O)(=O)O)C(C)(C)C4CC[C@@]3(C)C1(C)CC2 (stereo partly drawn) [Compound 1, 3β-(2-N-Sulfo-2-deoxy-6-O-sulfo-α-D-glucopyranosyl-(1 → 4)-β-D-glucopyranosyluronate-(1 → 4)-2-N-sulfo-2-deoxy-6-O-sulfo-β-D-glucopyranosyloxy)-methyloleanolate] | able to protect cells | significantly lowered | around 0.6 | strong protective effects | reorganization of p-tau from an amorphous structure into more ordered clusters | remarkably recovered cell density and morphology | did not exhibit cytotoxicity | failed to attenuate | failed to attenuate | –
O=C(O)[C@H]1O[C@@H](O[C@H]2[C@H](O)[C@@H](NS(=O)(=O)O)[C@H](OCCNS(=O)(=O)O)O[C@@H]2COS(=O)(=O)O)[C@H](O)[C@@H](O)[C@@H]1O[C@H]1O[C@H](COS(=O)(=O)O)[C@@H](O)[C@H](O)[C@H]1NS(=O)(=O)O [Compound 2] | did not offer protection | did not reduce | 0.3 | did not offer protection | – | – | did not exhibit cytotoxicity | – | – | potent heparanase inhibitor
COC(=O)[C@]12CCC(C)(C)C[C@H]1C1=CCC3[C@@]4(C)CC[C@H](O)C(C)(C)C4CC[C@@]3(C)C1(C)CC2 (stereo partly drawn) [OAME, oleanolic acid methyl ester, reference compound] | – | – | – | – | – | – | did not exhibit cytotoxicity | – | – | –
CN1CCc2cccc3c2[C@H]1Cc1ccc(O)c(O)c1-3 [apomorphine, reference compound] | – | – | 0.7 | – | reorganization of p-tau from an amorphous structure into more ordered clusters | – | – | – | – | –
